Measured values as given in the EternaBench riboswitch data.

System: MS2 coat protein
Test: apparent Kd, MS2 coat protein; higher = weaker binding; RNA-MaP array; FMN 200 µM where present
How it was run: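 On Illumina sequencing-chip clusters, designs were transcribed by stalled E. coli RNA polymerase and titrated with SNAP-549-labelled MS2 coat protein (0.7 or 1.5 nM, doubling to 3 µM), without and then with constant ligand, in 100 mM Tris-HCl pH 7.5, 80 mM KCl, 4 mM MgCl2, BSA, DTT, yeast tRNA and Tween-20. Apparent Kd is the median of filtered per-cluster curve fits to green signal normalised to red-channel RNA signal and control-cluster median Fmax.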

[1] = designed as: OFF switch for flavin mononucleotide, no ligand
[2] = ligand present: flavin mononucleotide, designed as: OFF switch for flavin mononucleotide
[3] = designed as: ON switch for flavin mononucleotide, no ligand
[4] = ligand present: flavin mononucleotide, designed as: ON switch for flavin mononucleotide

| Sequence | apparent Kd [1] [nM] | apparent Kd [2] [nM] | apparent Kd [3] [nM] | apparent Kd [4] [nM] |
| --- | --- | --- | --- | --- |
| UGGUACAUGAGGAUCACCCAUGUAAGAGCCCUCAUGCGAUGUAGAAGGUUAAUGCGUGUAGUGCUAAAGGAUAUACAUGAGUUU | 82.3 | 71.2 |  |  |
| CAAAAGCUAGGAUAUACGUCAAAGGGCCCGAUCGCUCUCGGACAUGAGGAUCACCCAUGUAGAAGGAGCGCACU | 14.4 | 16.8 |  |  |
| GCAUGCAUAGCGAUAUGAUCGAGAGAUCAUGUCGCUAAAUUUAGAAGGACAUGAGGAUCACCCAUGUAGGAUAUGGGAGCAUGC |  |  | 11.7 | 7.72 |
| UCCACUGCUGAGAAGGGAUACGGCUGGGUCGCAUCAGGAUAUCGAUACAGUGCAGCAUGAGGACAUGAGGAUCACCCAUGUGUG |  |  | 81 | 27 |
| GUAACAUGAGGAUCACCCAUGUAUAGAACACUCAAUAGAUCUGAGGAUAUAGUGGAAUUUACACACUAGAAGGCAGUGGGUGCA |  |  | 75.3 | 33.6 |
| GUAGCUAUCGGAGGAUAUUCAUGAAACAUGAGGAUCACCCAUGUUAAAUUGGGAGAAGGCCGAUAGCUACAAGAGCGAAAGCUC |  |  | 7.5 | 5.32 |
| CACGGGUCAGGAUAUUGUUAGUUUAGUUGUUUGUAUUAGUUCGAGAAGGGACAUGAGGAUCACCCAUGUGGUCA | 285 | 269 |  |  |
| CCUAUAAGAAAAUAGACGAAGUGGCCAGAAGGUGAAUGCCACAUGAGGAUCACCCAUGUUUCGAUCAAGGAUAUGGUUUCUCAC |  |  | 497 | 129 |
| UUCCGGGUGCAGAAGGGAUAGGCCUAUUUUCGUGGUAUCCAAACCUUACAUGAGGAUCACCCAUGUCAGGAUAUGCCCACGGAA | 4.93 | 4.72 |  |  |
| AUGGACGUCGUAGGAUAUGUAGGAUAUUCCUACAUGAGGAUCACCCAUGUUGACAUGGAAGAAGGACAGAAGGACGAUGUCCAU |  |  | 199 | 4.47 |
| GGAAAACAUGAGGAUCACCCAUGUGAGGAUAUGAGCGUCUAGUUGAGAGAUUGGACGCUCAGAAGGCACAUGCC | 28.5 | 247 |  |  |
| AGGGUAGUAGGAUAUACAUGAGGAUCACCCAUGUUUCCAUUGCGUGACUGGUCCUAGUGUAGAAGGGCUAGCAC | 18.6 | 17.6 |  |  |
| UUUACAUGAGGAUCACCCAUGUCUUGAAAGAUUAGUUCUGGUGAGGAUAUACAUGAUAAAGAAUUGUAGAAGGCACUGGGUACA |  |  | 113 | 33.1 |
| UUGCUACAUGAGGAUCACCCAUGUCAGGAUAUUGUCUAUACCGUGGAAGCUGUGUCGAUAAGAAGGGACUGUCU | 24.1 | 41.6 |  |  |
| AGGGCUUAAUGGCCCUAUGAGAUGAGAAGGGUAGGAGGGUGGAAGUACAUGAGGAUCACCCAUGUACAGGAUAUCAUGCCGAUU | 6.32 | 6.07 |  |  |
| ACAUGGAAGUAGAAGGGUAAUACUUUAGAAUGUACCAUUAGAUGAUGUUAUACAGGAUAUGCUAACAUGAGGAUCACCCAUGUG | 25.6 | 19.8 |  |  |
| ACCGUGUCAGGAUAUCCUGCUGUGCGGAAUCUGUAUUCACGGGAGAAGGGACAUGAGGAUCACCCAUGUUUGAG | 19.6 | 18.6 |  |  |
| GAGGAUUUUUAGCUGACAUGAGGAUCACCCAUGUCUUGACCCAGAAGGGCGUGGGAUUCCCAACCGCAGGAUAUGGAUAGUCGG |  |  | 64.8 | 35.7 |
| GGUCGUCAAGUCAGGAUAUCGUUUGGUCGGUGUGGCGAGAAGGGACAUGAGGAUCACCCAUGUCGUCUCAUCAG | 27 | 29.9 |  |  |
| ACUGUUUGAUUCCUCUUAUACAUGAGGAUCACCCAUGUUAUCGAGGAUAUGCAUUAGAGUGUUUAGCAGAAGGCGAUGUAAUUC | 5.89 | 12.9 |  |  |
| UUAAUAAAGUAAGGAUAUACAUGAGGAUCACUCGUAGAAGGUACUAUACAUGAGGAUCACCCAUGUUCCGGUCAGAAGACUGGA |  |  | 1100 | 778 |
| GUGCACACUCGAGGAUAUCGGAGAGGACUCCUUCGAGAAGGCGAUUCGUGCCGUGUUAUUCUGGACAUGAGGAUCACCCAUGUG |  |  | 126 | 38.2 |
| CAAGAUGUCUGGUAAUUGCGUACACAGGAUAUGGAUUGUUACAUGAGGAUCACCCAUGUUUCCUUUCAGAAGGGUGUAUCAUGU |  |  | 208 | 20.5 |
| GGAUGACAAAGUCAUCCUAUUCGAACAUGAGGAUCACCCAUGUAGGAUAUGCUUCUCAAAGAGAAGCAGAAGGACAUGUGCUUU | 36.8 | 160 |  |  |
| ACCCGGGCUAACAUGAGGAUCACCCAUGUGUUAUACUUAAUAUAGGAUAUGUUUAUACUUUUUGGGCAGAAGGAUGGCCCGGGU |  |  | 80.1 | 62.5 |
| GGAUCCAACACAGGAUAUGCUGGACUUUGUCCAGCAGAAGGGUGAAGAACAUGAGGAUCACCCAUGUGGAUCCAUAUAUGUAAU |  |  | 273 | 16.6 |
| UUGGACGUCGUAGGAUAUUUAGGAUAUUCCUACAUGAGGAUCACCCAUGUUGACAUGGAAGAAGGACAGAAGGACGAUGUCCAU |  |  | 24.1 | 8.23 |
